From ChEMBL document CHEMBL1146113, “Synthesis and SAR of heteroaryl-phenyl-substituted pyrazole derivatives as highly selective and potent canine COX-2 inhibitors” (Bioorg Med Chem Lett, 2006) come the findings set out here.

In general, IC50 refers to the concentration at which inhibition is half-maximal. A higher IC50 goes with lower potency. In general, bioavailability refers to dose-corrected exposure relative to a reference, in per cent. A higher bioavailability goes with good availability. One may read the half-life as the time needed for the level to fall by half in the phase considered. The low end stands for rapid decline, the high end for slow decline.

For one series, the target named is T1, Cyclooxygenase-2 (Canis lupus familiaris, UniProt Q8SPQ9).
T1 sequence (Q8SPQ9 whole entry): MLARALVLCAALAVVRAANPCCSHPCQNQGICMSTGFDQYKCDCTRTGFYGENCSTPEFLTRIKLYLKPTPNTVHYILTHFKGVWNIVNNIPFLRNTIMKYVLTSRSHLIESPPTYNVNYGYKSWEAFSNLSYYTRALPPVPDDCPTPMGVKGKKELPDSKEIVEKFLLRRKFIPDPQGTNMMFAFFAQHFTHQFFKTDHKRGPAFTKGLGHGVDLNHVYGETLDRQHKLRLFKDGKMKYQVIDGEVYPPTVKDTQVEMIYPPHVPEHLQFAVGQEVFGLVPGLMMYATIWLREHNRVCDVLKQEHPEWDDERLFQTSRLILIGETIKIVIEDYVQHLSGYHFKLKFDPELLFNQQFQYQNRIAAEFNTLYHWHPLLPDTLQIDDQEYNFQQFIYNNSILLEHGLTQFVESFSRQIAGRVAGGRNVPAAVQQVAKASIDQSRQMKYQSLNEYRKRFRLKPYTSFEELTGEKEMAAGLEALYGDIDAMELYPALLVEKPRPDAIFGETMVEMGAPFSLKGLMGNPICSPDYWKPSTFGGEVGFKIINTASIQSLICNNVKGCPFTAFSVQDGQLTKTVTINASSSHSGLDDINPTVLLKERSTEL
As to the kind of experiment: Inhibition of COX2 in canine whole blood. Format: tissue-based. Put shortly: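 Heparinized canine whole blood incubated overnight at 37 °C with drug plus LPS to stimulate PGE2. LPS-only controls gave maximum PGE2 and vehicle-only controls gave background. EDTA (0.3% final) then added and plasma collected and frozen. PGE2 measured by EIA, with samples diluted 1/1000.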

A further series is filed under the species Canis lupus familiaris. Put plainly: Selectivity for COX2 over COX1.
The target of series [1] is T2, Prostaglandin G/H synthase 1 (Canis lupus familiaris, UniProt Q8HZR1).
T2 sequence (Q8HZR1 whole entry): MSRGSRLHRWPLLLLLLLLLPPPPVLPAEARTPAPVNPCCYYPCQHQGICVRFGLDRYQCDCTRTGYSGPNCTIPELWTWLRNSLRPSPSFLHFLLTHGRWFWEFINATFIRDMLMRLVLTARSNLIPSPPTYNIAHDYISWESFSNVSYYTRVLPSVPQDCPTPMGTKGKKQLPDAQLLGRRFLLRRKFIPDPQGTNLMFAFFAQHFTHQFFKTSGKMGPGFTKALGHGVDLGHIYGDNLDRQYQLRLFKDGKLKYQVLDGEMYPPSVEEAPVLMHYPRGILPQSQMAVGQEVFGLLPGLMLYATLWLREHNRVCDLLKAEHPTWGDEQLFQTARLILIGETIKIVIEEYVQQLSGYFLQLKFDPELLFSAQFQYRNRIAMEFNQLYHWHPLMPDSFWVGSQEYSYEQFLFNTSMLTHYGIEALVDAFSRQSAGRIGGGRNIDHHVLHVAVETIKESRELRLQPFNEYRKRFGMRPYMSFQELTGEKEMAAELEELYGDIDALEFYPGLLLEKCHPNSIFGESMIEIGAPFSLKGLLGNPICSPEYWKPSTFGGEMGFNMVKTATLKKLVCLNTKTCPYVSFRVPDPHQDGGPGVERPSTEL
As to the kind of experiment: Inhibition of COX1 in canine whole blood. In a few lines:
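Canine whole blood incubated with drug for 1 h at 37 °C, with drug-free samples as maximum TXB2 controls. EDTA (0.3% final) then added and serum collected and frozen. COX-1 activity read as TXB2 production by EIA, with samples diluted 1/10,000.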

A short description of series [2]: Oral bioavailability in dog. In kind it is ADME, organism-based, Canis lupus familiaris. Particulars: in vivo.
Series [3] can be described thus: Half life in dog. In kind it is ADME, organism-based, Canis lupus familiaris. Particulars: in vivo.

For `Cc1cc(-c2cc(C(F)(F)F)nn2-c2ccc(S(C)(=O)=O)cn2)ccc1-c1cscn1`, the IC50 at Cyclooxygenase-2 is 90 nM; in series [1], 15500 nM. In the series filed under Canis lupus familiaris, the Ratio IC50 worked out at 172.

For `CS(=O)(=O)c1ccc(-n2nc(C(F)(F)F)cc2-c2ccc(-c3ccco3)cc2)nc1`, the results for the IC50 (against Cyclooxygenase-2; in series [1]) were 20 nM and 18200 nM, respectively. The Ratio IC50 in the series filed under Canis lupus familiaris was 759.

For `CS(=O)(=O)c1ccc(-n2nc(C(F)(F)F)cc2-c2ccc(-c3ccco3)c(F)c2)nc1`, the half-maximal inhibitory concentration (IC50) amounted to 50 nM against Cyclooxygenase-2 and 27900 nM in series [1]. The Ratio IC50 in the series filed under Canis lupus familiaris turned out to be 558.

Take `CS(=O)(=O)c1ccc(-n2nc(C(F)F)cc2-c2ccc(-c3ccco3)c(F)c2)nc1`: the IC50 on Cyclooxygenase-2 is 60 nM; in series [1] it was 5000 nM. In addition, the Ratio IC50 in the series listed under Canis lupus familiaris was 83.

Take `CS(=O)(=O)c1ccc(-n2nc(C(F)(F)F)cc2-c2ccc(-c3ccco3)c(C(N)=O)c2)nc1`: the IC50 was found to be 410 nM on Cyclooxygenase-2 and 2000 nM in series [1]. Moreover, the Ratio IC50 in the series listed under Canis lupus familiaris came to 4.9.

In the case of `CS(=O)(=O)c1ccc(-n2nc(C(F)(F)F)cc2-c2ccc(-c3ccco3)c(C#N)c2)nc1`, the results for the 50% inhibitory concentration (IC50) (on Cyclooxygenase-2; in series [1]) were 13 nM and 2000 nM, respectively. The Ratio IC50 in the series listed under Canis lupus familiaris was 154.

Turning to `Cc1scnc1-c1ccc(-c2cc(C(F)(F)F)nn2-c2ccc(S(C)(=O)=O)cn2)cc1`, the concentration for half-maximal inhibition (IC50) at Cyclooxygenase-2 is greater than 500 nM.

Turning to `CS(=O)(=O)c1ccc(-n2nc(C(F)(F)F)cc2-c2ccc(-c3cscn3)cc2F)nc1`, the figures for the concentration for half-maximal inhibition (IC50) (at Cyclooxygenase-2; in series [1]) were 290 nM and 22700 nM, respectively. Also, the Ratio IC50 in the series listed under Canis lupus familiaris stood at 78.

On to `Cc1cc(-c2cc(C(F)(F)F)nn2-c2ccc(S(C)(=O)=O)cn2)ccc1-c1ccco1`, for which the IC50 stood at 10 nM against Cyclooxygenase-2 and 3400 nM in series [1]. In the series filed under Canis lupus familiaris, the Ratio IC50 was determined as 340.

`CS(=O)(=O)c1ccc(-n2nc(C(F)(F)F)cc2-c2cccc(-c3cscn3)c2)nc1` displayed an IC50 on Cyclooxygenase-2 greater than 500 nM.

As to `Cc1cc(-c2cc(C(F)F)nn2-c2ccc(S(C)(=O)=O)cn2)ccc1-c1cscn1`, the 50% inhibitory concentration (IC50) at Cyclooxygenase-2 came to 19 nM; in series [1], 3800 nM. The Ratio IC50 in the series filed under Canis lupus familiaris came to 200.

As for `Cc1cc(-c2cc(C(F)(F)F)nn2-c2ccc(S(C)(=O)=O)cn2)ccc1-c1cocn1`, the IC50 came out at 30 nM against Cyclooxygenase-2 and 12700 nM in series [1]. Further, in the series listed under Canis lupus familiaris, the Ratio IC50 was 487.

In the case of `CS(=O)(=O)c1ccc(-n2nc(C(F)(F)F)cc2-c2ccc(-c3cncs3)cc2)nc1`, the 50% inhibitory concentration (IC50) on Cyclooxygenase-2 is 180 nM; in series [1] it was 2700 nM. Also, the Ratio IC50 in the series listed under Canis lupus familiaris came out at 15.

For the compound `Cc1cc(-c2cc(C(F)(F)F)nn2-c2ccc(S(C)(=O)=O)cn2)ccc1-c1ncco1`, the concentration for half-maximal inhibition (IC50) came out at 65 nM at Cyclooxygenase-2 and 11100 nM in series [1]. The Ratio IC50 in the series listed under Canis lupus familiaris was determined as 171.

Take `CS(=O)(=O)c1ccc(-n2nc(C(F)(F)F)cc2-c2ccc(-c3ccco3)c(Cl)c2)nc1`: the bioavailability in series [2] was found to be 34%. Also, the 50% inhibitory concentration (IC50) against Cyclooxygenase-2 is 12 nM; in series [1] it was greater than 50000 nM. Further, the Ratio IC50 in the series filed under Canis lupus familiaris is greater than 4170. This compound had a half-life in series [3] of 16.4 h.

Consider `CS(=O)(=O)c1ccc(-n2nc(C(F)(F)F)cc2-c2ccc(-c3cscn3)cc2)nc1`, for which the half-maximal inhibitory concentration (IC50) against Cyclooxygenase-2 is 160 nM; in series [1], greater than 50000 nM. Moreover, in the series listed under Canis lupus familiaris, the Ratio IC50 was greater than 313.

Consider `CS(=O)(=O)c1ccc(-n2nc(C(F)(F)F)cc2-c2ccc(-c3nccs3)c(C#N)c2)nc1`, for which the half-maximal inhibitory concentration (IC50) against Cyclooxygenase-2 was 110 nM; in series [1] it was 23400 nM. In the series listed under Canis lupus familiaris, the Ratio IC50 was 212.

Compound `COC(=O)c1cc(-c2cc(C(F)(F)F)nn2-c2ccc(S(C)(=O)=O)cn2)ccc1-c1ccco1` came in with an IC50 at Cyclooxygenase-2 greater than 500 nM.

Turning to `CS(=O)(=O)c1ccc(-n2nc(C(F)(F)F)cc2-c2ccc(-c3cscn3)c(Cl)c2)nc1`, the IC50 is less than 50 nM against Cyclooxygenase-2 and 16000 nM in series [1]. Further, in the series listed under Canis lupus familiaris, the Ratio IC50 was greater than 320.

With `CS(=O)(=O)c1ccc(-n2nc(C(F)F)cc2-c2ccc(-c3ccco3)c(Cl)c2)nc1`, the IC50 at Cyclooxygenase-2 stood at 10 nM; in series [1], 5500 nM. Further, the Ratio IC50 in the series listed under Canis lupus familiaris turned out to be 550.

On to `CS(=O)(=O)c1ccc(-n2nc(C(F)F)cc2-c2ccc(-c3ccco3)cc2)nc1`, for which the half-maximal inhibitory concentration (IC50) against Cyclooxygenase-2 worked out at 130 nM; in series [1], 12000 nM. Also, the Ratio IC50 in the series listed under Canis lupus familiaris is 92.

As to `CS(=O)(=O)c1ccc(-n2nc(C(F)(F)F)cc2-c2ccc(-c3nccs3)cc2)nc1`, the results for the concentration for half-maximal inhibition (IC50) (against Cyclooxygenase-2; in series [1]) were 210 nM and 50000 nM, respectively. Also, the Ratio IC50 in the series listed under Canis lupus familiaris was determined as 238.
